Assay outcomes deposited in PubChem BioAssay by several laboratories.
APP 5UTR inh – inhibitors of APP translation via 5'UTR reporter, primary screen, APP 5'UTR luciferase, SH-SY5Y cells; SH-SY5Y APP 5'UTR-luciferase reporter, luminescence; inhibition, % at 2 µM; 0.82% of 190,000 active; AID 1285, 2008;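 active = inhibition above a set limit, derived from the sample mean plus 3 SD, cut at about 45% in these data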
bCat nuc transl – modulators of beta-catenin nuclear translocation, primary screen, imaging, HeLa cells, immunofluorescence, high-content; 0.3% of 190,000 active; nuclear translocation activity, % at 5 µM;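 active = nuclear translocation activity above 50% at 5 µM, with a well cell count of 50 or more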;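 note: per-cell ratio of nuclear to cytoplasmic median beta-catenin stain intensity; plate controls were DMSO negative control for no effect and GSK-3 inhibitor IX positive control for full effect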
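Test system: human HeLa cells, native beta-catenin. Compound dosing: 5 µM primary single dose, 0.1% DMSO, 0.02–20 µM confirmation series. Incubation: compound exposure 24 h at 37°C. Detection: beta-catenin immunostaining with DAPI counterstain, 20x imaging, 6 fields/well. Read-out basis: Nuclear/cytoplasmic beta-catenin signal ratio, % activation.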
Ba/F3 V617F tox – reduced viability of JAK2V617F-dependent Ba/F3 cells, primary screen, JAK2V617F inhibitor project, cell-based, Ba/F3 EpoR-JAK2V617F, luminescence. ATP luminescence. inhibition, % at 5.6 µM. 1.1% of 220,000 active;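 active = inhibition above the campaign mean plus 3 SD over all tested compounds, cut at about 24% in these data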;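 note: cytokine-independent growth of Ba/F3 cells driven by EpoR plus mutant JAK2; 0% = DMSO-treated cells and 100% = JAK inhibitor I control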
BaF3 parental – parental Ba/F3 cell viability inhibition, counter-screen for JAK2V617F inhibitor project, murine pro-B, CellTiter-Glo luminescence; CellTiter-Glo ATP luminescence; 1.1% of 220,000 active; AID 1486, 2009; inhibition, % at 5.6 µM;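 active = inhibition above a per-campaign cutoff, the mean inhibition of all tested compounds plus 3 SD, cut at about 27% in these data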;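 note: 0% = DMSO wells and 100% = JAK Inhibitor I control wells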
L major viab – Leishmania major promastigote growth inhibition, primary screen. Leishmania major promastigotes, resazurin fluorescence viability. 9% of 200,000 active. inhibition, % at 10 µM; in the data active = inhibition above about 50%;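 note: promastigotes grown with compound for 44 hours at 28 °C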
MT stabilizer – microtubule stabilizers in HeLa cells, primary screen, imaging, high-content imaging | HeLa tubulin immunostaining HCS, 24 h; share of cells brighter than vehicle mean+2SD | % tubulin-high responders, % at 10 µM | 0.83% of 200,000 active;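 active = plate Z-score above 3 for both tubulin-high and condensed-nucleus cell shares, with cell loss under 80%, at 10 µM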;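 note: anti alpha tubulin signal scored within the nucleus-defined area of each cell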
* = called active by the depositor. An excerpt weighted towards active compounds, which were near 9.6% of everything screened.

For CCN(CC)CC(O)COc1ccc2c(c1)c(C(C)=O)c(C)n2-c1ccccc1 (stereo not drawn) the results were APP 5UTR inh 12.7, bCat nuc transl -2.8, Ba/F3 V617F tox -3.5, BaF3 parental -0.9, L major viab 100.2* and MT stabilizer 4.3.
Cc1ccc(S(=O)(=O)c2c(COC(=O)c3ccccc3Cl)c(-c3ccccc3)nn2C)cc1 was read as APP 5UTR inh 15.9, Ba/F3 V617F tox -3.4, BaF3 parental 0.1, L major viab 61.5* and MT stabilizer 1.2.
For O=C(c1cc(N2C(=O)C3C4CCC(C4)C3C2=O)ccc1Cl)N1CCN(c2ccc(F)cc2)CC1 (stereo not drawn) the results were APP 5UTR inh -5.4, bCat nuc transl -1.3, Ba/F3 V617F tox 0.9, BaF3 parental 7.4, L major viab 75.4* and MT stabilizer 2.0.
`Cc1cccc(C)c1NC1=NC2(CCCCC2)N=C(N)N1` gave APP 5UTR inh 0.7, bCat nuc transl -6.8, Ba/F3 V617F tox -4.8, BaF3 parental 75.9*, L major viab -2.9 and MT stabilizer 4.1.
Screening CCCC(=O)NC(c1ccco1)c1cc(Cl)c2cccnc2c1O (stereo not drawn) returned APP 5UTR inh 3.9, bCat nuc transl -2.9, Ba/F3 V617F tox 7.0, BaF3 parental 3.6, L major viab -1.9 and MT stabilizer 7.4.
Screening CC(=O)c1nnn(-c2c(F)cccc2F)c1C returned bCat nuc transl -3.2, Ba/F3 V617F tox -1.4 and BaF3 parental -3.3.
`COc1ccc([N+](=O)[O-])cc1NC(=O)C(C)OC(=O)c1ccccc1C(=O)c1ccc(Cl)cc1` (stereo not drawn) gave APP 5UTR inh 8.6, bCat nuc transl -0.5, Ba/F3 V617F tox 1.5, BaF3 parental 7.6, L major viab 32.6 and MT stabilizer 1.8.
CC(C)[C@H](NC(=O)c1ccco1)C(=O)OCC(=O)c1ccc2c(c1)NC(=O)CO2 was read as APP 5UTR inh 18.4, bCat nuc transl 0.5, Ba/F3 V617F tox 1.8, BaF3 parental 0.4, L major viab -3.6 and MT stabilizer 1.6.
COc1ccc(Nc2nc(N)nc(CN3CCOCC3)n2)cc1 was read as APP 5UTR inh -3.0, bCat nuc transl -7.8, Ba/F3 V617F tox 0.4, BaF3 parental 6.8, L major viab -2.9 and MT stabilizer 4.7.
For Cc1ccc(C(=O)CC(=O)COc2ccc(Cl)cc2C)cc1 the results were APP 5UTR inh 1.1, bCat nuc transl 1.5, Ba/F3 V617F tox -5.2, BaF3 parental 4.2, L major viab 91.0* and MT stabilizer 3.2.
Screening COc1cccc(NC(=O)NC2CCN(Cc3nnnn3Cc3ccc4c(c3)OCO4)CC2)c1 returned bCat nuc transl 0.9, Ba/F3 V617F tox -3.7 and BaF3 parental 2.3.
`O=C1/C(=C/c2c[nH]c3ccccc23)CCC/C1=C\c1c[nH]c2ccccc12` gave APP 5UTR inh -18.6, bCat nuc transl 23.2, Ba/F3 V617F tox -4.0, BaF3 parental 2.6, L major viab 84.1* and MT stabilizer 5.8.
CC(C)N(C(=O)COC(=O)CNC(=O)c1ccc(Br)cc1)c1ccccc1 was read as APP 5UTR inh 38.5, bCat nuc transl 0.1, Ba/F3 V617F tox -2.7, BaF3 parental 0.9, L major viab -8.5 and MT stabilizer 2.5.
`COc1ccccc1/C=C/C(=O)c1cc(Br)ccc1OC(=O)c1ccco1` gave APP 5UTR inh -43.9, Ba/F3 V617F tox 2.6, BaF3 parental 5.9, L major viab 59.7* and MT stabilizer 2.5.
`Cc1cc(C)c(C#N)c(SCC(=O)c2ccc(Cl)cc2Cl)n1` gave APP 5UTR inh 14.4, bCat nuc transl -1.4, Ba/F3 V617F tox -0.9, BaF3 parental -0.2, L major viab 100.0* and MT stabilizer 3.7.
Screening CCCOc1ccc(C(C)=O)cc1CN1CCOCC1 returned APP 5UTR inh 0.7, bCat nuc transl 3.2, Ba/F3 V617F tox 0.4, BaF3 parental 1.2, L major viab -3.8 and MT stabilizer 3.1.
For O=C(COC(=O)CCc1ccccc1)Nc1ccccc1OC(F)F the results were bCat nuc transl 1.1, Ba/F3 V617F tox -1.9 and BaF3 parental -0.7.
